Many of the other results were omitted from the sample, so hits are more common in it than they were.
CHOP inhibitor – blocks CHOP induction under ER stress. CHO-K1 CHOP-promoter luciferase, tunicamycin-induced, 15-18 h. 220,000 tested, 3.8% active. inhibition, % at 10 µM. AID 2732;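 active = compounds that reduced the stress-induced luciferase reporter signal by more than about 70% of percent inhibition, limit read from the data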
CHOP UPR activ – activators of apoptotic arm of unfolded protein response (CHOP). CHO-CHOP luciferase reporter, UPR activation, luminescence; percent of tunicamycin response over DMSO baseline. 330,000 tested, 0.34% active. activation, % at 10 µM;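 active = at 10 µM dose, activation of 40% or more, normalized to positive control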
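Assay system: CHO cells with stable CHOP pathway luciferase reporter; Buffer or medium: F12 plus 10% serum; Times: 16-18 h cell attachment, then 6 h compound exposure, 37 °C; Signal: luciferase luminescence; Read-out basis: percent activation relative to tunicamycin control; Control set: tunicamycin high control, DMSO low control.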
T cruzi repl – T. cruzi replication inhibition; T. cruzi beta-gal in NIH3T3, luminescence, 90 h; inhibition, % (concentration not given with the values); 300,000 tested, 1.4% active; AID 1885;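 active = mean inhibition across valid replicates above about 55%, limit read from the data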;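 also: signal also drops with host cell toxicity which is not excluded here; higher percent means less beta-gal luminescence so fewer parasites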
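Test system: β-gal T. cruzi (Tulahuen C4) inside NIH/3T3 cells / Quantity: 5,000 cells/well / Measured by: luminescence from GalScreen with 0.05% NP40, read after 60 min / Medium: DMEM plus 2% FBS / Measure: parasite load inhibition, % / Reagent: Tulahuen C4 trypomastigotes, 5000/well / Schedule: co-culture of at least 90 h after 3 h attachment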
L major viab – Leishmania major promastigote growth inhibition. Leishmania major promastigotes, resazurin fluorescence viability. inhibition, % at 10 µM. 200,000 tested, 9% active. AID 1063; in the data active = inhibition above about 50%;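 also: promastigotes grown with compound for 44 hours at 28 °C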
XBP1 UPR activ – activators of adaptive arm of unfolded protein response (XBP1). CHO-XBP1 luciferase reporter, IRE1-XBP1 UPR activation, luminescence; percent of tunicamycin response, DMSO as zero. activation, % at 20 µM. 330,000 tested, 0.33% active. AID 463104;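 active = versus positive control, 20 µM dose yields 30% or more activation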
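Material: CHO cell line with stable XBP1 luciferase reporter; schedule: 16-18 h cell attachment at 37 °C, then 6 h compound exposure; signal: glow luminescence from Steady-Glo reagent; medium: serum-containing F12 medium, 10% FBS; benchmarks: tunicamycin 10 µg/mL and vehicle-only wells; read-out: percent activation relative to tunicamycin reference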
Dynein cargo inh – blocks dynein driven cargo transport along microtubules; 3617.4 mouse cells, GR-EGFP nuclear translocation imaging; test concentration mostly 20 µM; stimulated with dexamethasone, 1 µM; hits give low values; z-score, hits read low; 220,000 tested, 0.47% active; AID 1381;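 active = plate z-score of nuclear minus cytoplasmic receptor signal below a set negative limit, without overly bright fluorescence or cell loss, cut at about -3.5 in these data, passing the limit was not always enough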;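 also: z-score of nuclear minus cytoplasmic ring GR-EGFP intensity difference per well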
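medium = tetracycline-free induction medium containing charcoal-stripped FBS | probe or stimulus = dexamethasone, 1.0 µM final | timing = 48 h induction, then 1 h compound, then 30 min agonist, 37 °C | detection = automated 10x imaging of fixed Hoechst-stained cells | read-out basis = nuclear versus cytoplasmic GR-EGFP signal, averaged per well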
Of the large screens only hits and unclear results are named; the others gave an inactive call.

COCCn1c(SCCN2CCCCC2)nc2ccccc2c1=O	L major viab 100.2
COc1ccc(C(=O)NC2CC2)cc1OC1CCN(Cc2ccc(F)cc2Cl)CC1	none (no result: CHOP inhibitor, L major viab, Dynein cargo inh)
COc1ccc(-c2noc(CSc3nnc(-c4ccncc4)n3-c3ccc(F)cc3)n2)cc1OC	L major viab 72 (no result: T cruzi repl)
O=C(Nc1cccc(OCC(=O)N2CCOCC2)c1)c1ccc(C(F)(F)F)cc1	none (no result: CHOP inhibitor, L major viab, Dynein cargo inh)
COC(=O)NCC(c1cccnc1)N1CCN(c2ccccc2F)CC1 (configuration not stated)	L major viab 56.4
CC(C)(C)c1ccc(C(=O)NCc2ccccc2)cc1	none
COC(=O)c1sc(N/N=C/c2ccc(C(C)C)cc2)nc1C	T cruzi repl 64 (no result: CHOP inhibitor, L major viab, Dynein cargo inh)
COCCCNCCOc1ccc(C(C)(C)c2ccccc2)cc1	T cruzi repl 61, L major viab 100
Cn1cnc([N+](=O)[O-])c1Sc1ccc(C(C)(C)C)cc1	none (no result: L major viab)
CCCCN1C(=O)C2Cc3c([nH]c4ccccc34)CN2C1=S (configuration not stated)	CHOP inhibitor 80
CCc1ccc(/C=C2\SC(=S)N(CCC(=O)N3CCN(C)CC3)C2=O)cc1	L major viab 99
O=C(Nc1ccc(Cl)cc1)N(CCCN1CCOCC1)Cc1cccs1	none
COc1ccc(S(=O)(=O)N2CCCCC2)cc1NC(=O)c1ccc2c(c1)OCO2	L major viab 78.3
Cc1cc(C(=O)CN2CCC(C)CC2)c(C)n1-c1ccccc1F	T cruzi repl 57
Cc1cc(N)c(-n2cc3c(=O)n(C)c(=O)n(C)c3c2)cc1C	L major viab 62
Cc1ccc(S(=O)(=O)N2CCN(S(=O)(=O)c3ccccc3Br)C2=O)cc1	none (no result: CHOP inhibitor, T cruzi repl, L major viab, Dynein cargo inh)
COC(=O)c1ccc(C(=O)OC)c(NC(=O)N2c3ccccc3Sc3ccccc32)c1	none
Cc1ccc(OCC(=O)N/N=C/C=C/c2ccco2)cc1	L major viab 76
O=C1NC(=Nc2ccccc2)S/C1=C\C=C\c1ccco1	CHOP inhibitor 87
O=C(CN1CCN(Cc2ccccc2)CC1)Nc1cccc(Cl)c1	none (no result: CHOP inhibitor, L major viab, Dynein cargo inh)
CC(C)(C)c1ccc(OCC(O)CN2CCCC2)cc1 (configuration not stated)	none (no result: CHOP inhibitor, L major viab, Dynein cargo inh)
O=C(Nc1cc(Cl)cc(Cl)c1)c1ccc(Cn2c(=O)[nH]c3ccsc3c2=O)cc1	CHOP inhibitor 94
COc1ccc(CC(=O)Nc2cccc(S(=O)(=O)N3CCCCCC3)c2)cc1OC	CHOP inhibitor 71, L major viab 84 (no result: CHOP UPR activ, XBP1 UPR activ)
CS(=O)(=O)N(CC(=O)NCc1ccco1)c1ccccc1Cl	none
COc1ccc2[nH]c(C(=O)O)c(CCNC(=O)/C=C/c3ccc(O)c(OC)c3)c2c1	none (no result: CHOP inhibitor, L major viab, Dynein cargo inh)
O=C(Nc1nc2c(Cl)cccc2s1)c1ccc(Br)o1	none
O=C(/C=C/c1cccc(Cl)c1)NCc1ccncc1	none
C(=C\c1ccccc1)/CN1CCN(Cc2ccc3c(c2)OCCO3)CC1	T cruzi repl 64, L major viab 92 (no result: CHOP UPR activ, XBP1 UPR activ)
CCC1CCCCN1Cc1ccc(CNS(=O)(=O)c2ccc3c(c2)oc(=O)n3C)o1 (configuration not stated)	L major viab 98
c1ccc(CCNc2nc(-c3ccncc3)cs2)cc1	T cruzi repl 83
COc1ccc(-c2noc(Cc3ccc(Cl)cc3)n2)cc1OC	CHOP inhibitor 86
Clc1ccc(OCCCCCN2CCOCC2)cc1	none (no result: CHOP inhibitor, L major viab, Dynein cargo inh)
Cc1cc(C)c2nc(NC(=O)CN3C(=O)NC4(CCCC4)C3=O)sc2c1	none (no result: CHOP inhibitor, L major viab, Dynein cargo inh)
CCOc1cc(C(=O)OCC(=O)Nc2cccc(S(=O)(=O)NC3=NCCCCC3)c2)cc(OCC)c1OCC	none (no result: CHOP inhibitor, T cruzi repl, L major viab, Dynein cargo inh)
O=[N+]([O-])c1cccc(-c2nnc(C34CC5CC(CC(C5)C3)C4)o2)c1	none
